Reference: ChEMBL document CHEMBL4364272, “Discovery of a Lead Triphenylethanamine Cholesterol Ester Transfer Protein (CETP) Inhibitor” (ACS Med Chem Lett, 2019)
Calls of active or inactive are those of the source. The rule behind the calls is not given here.

How the values were obtained:
Mus musculus [1] = assay: In vivo inhibition of CETP in hCETP/apoB-100 dual transgenic mouse assessed as reduction in [3H]-CE transfer at 10 mg/kg, po administered via gavage measured after 2 to 8 hrs by radioactivity based assay; format: functional, organism-based
[2] = Stability in human liver microsomes assessed as parent compound remaining at 50 uM preincubated for 5 to 7 mins followed by NADPH addition and measured 10 mins post-dose by LC-MS/MS; format: ADME, Microsome; details: read-out: Stability
[3] = biological target: Voltage-gated inwardly rectifying potassium channel KCNH2 (Homo sapiens, UniProt Q12809); assay: Inhibition of human ERG expressed in HEK293 cells by flux assay
Chain of Voltage-gated inwardly rectifying potassium channel KCNH2 (Q12809 whole entry): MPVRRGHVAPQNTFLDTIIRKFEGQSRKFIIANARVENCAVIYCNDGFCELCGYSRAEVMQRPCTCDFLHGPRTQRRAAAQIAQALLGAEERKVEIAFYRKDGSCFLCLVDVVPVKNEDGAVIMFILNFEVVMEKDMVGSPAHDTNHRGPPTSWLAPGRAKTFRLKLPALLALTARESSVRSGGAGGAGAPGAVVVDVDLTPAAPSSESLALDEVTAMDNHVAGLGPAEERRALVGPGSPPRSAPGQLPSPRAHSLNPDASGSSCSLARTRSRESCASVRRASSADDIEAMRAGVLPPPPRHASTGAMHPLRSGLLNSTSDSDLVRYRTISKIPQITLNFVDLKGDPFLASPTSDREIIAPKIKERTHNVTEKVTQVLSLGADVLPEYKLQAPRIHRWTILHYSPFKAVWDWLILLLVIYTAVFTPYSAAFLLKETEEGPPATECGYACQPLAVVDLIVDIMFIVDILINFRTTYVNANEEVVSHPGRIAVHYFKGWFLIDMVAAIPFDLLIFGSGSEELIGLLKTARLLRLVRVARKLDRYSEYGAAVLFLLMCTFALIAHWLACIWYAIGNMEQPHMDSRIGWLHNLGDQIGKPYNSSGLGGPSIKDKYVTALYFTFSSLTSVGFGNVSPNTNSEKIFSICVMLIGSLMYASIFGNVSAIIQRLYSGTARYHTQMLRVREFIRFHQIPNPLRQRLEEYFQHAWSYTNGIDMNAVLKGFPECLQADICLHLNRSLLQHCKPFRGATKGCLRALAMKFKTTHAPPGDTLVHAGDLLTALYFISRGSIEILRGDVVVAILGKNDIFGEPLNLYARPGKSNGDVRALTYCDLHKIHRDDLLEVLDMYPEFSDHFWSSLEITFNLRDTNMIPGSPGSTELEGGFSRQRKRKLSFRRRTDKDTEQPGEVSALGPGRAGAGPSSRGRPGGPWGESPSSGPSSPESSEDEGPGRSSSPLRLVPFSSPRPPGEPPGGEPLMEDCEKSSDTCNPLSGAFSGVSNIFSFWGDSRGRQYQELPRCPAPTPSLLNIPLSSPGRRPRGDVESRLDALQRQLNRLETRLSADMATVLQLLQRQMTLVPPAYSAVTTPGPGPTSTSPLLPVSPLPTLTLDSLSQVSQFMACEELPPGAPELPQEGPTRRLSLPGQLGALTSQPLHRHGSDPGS

[4] = biological target: T1, Cholesteryl ester transfer protein (Homo sapiens, UniProt P11597); assay: Inhibition of CETP in human whole plasma assessed as reduction in [3H]-CE/HDL transfer incubated for 2.5 hrs by topcount scintillation counting assay; format: cell-free
T1 sequence (P11597 whole entry): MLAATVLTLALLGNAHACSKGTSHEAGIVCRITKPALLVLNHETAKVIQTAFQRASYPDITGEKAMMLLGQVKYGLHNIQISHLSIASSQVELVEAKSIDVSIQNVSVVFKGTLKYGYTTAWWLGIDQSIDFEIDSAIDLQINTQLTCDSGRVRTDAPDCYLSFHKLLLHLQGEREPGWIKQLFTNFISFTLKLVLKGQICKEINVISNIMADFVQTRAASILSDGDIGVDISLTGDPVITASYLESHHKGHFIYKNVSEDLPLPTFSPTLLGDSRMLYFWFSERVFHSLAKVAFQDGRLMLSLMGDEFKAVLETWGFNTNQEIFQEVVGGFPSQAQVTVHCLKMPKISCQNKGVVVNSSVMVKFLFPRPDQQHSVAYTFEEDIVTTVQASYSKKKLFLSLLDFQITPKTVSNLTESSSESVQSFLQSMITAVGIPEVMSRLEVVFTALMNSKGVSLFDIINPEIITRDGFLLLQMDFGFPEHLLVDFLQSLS
Procedure, shortened: (§1)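 CETP activity was measured by scintillation proximity assay and by human whole plasma assay. Each was run in duplicate at six concentrations, and the mean values were used to calculate IC50.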

[5] = Stability in mouse liver microsomes assessed as parent compound remaining at 50 uM preincubated for 5 to 7 mins followed by NADPH addition and measured 10 mins post-dose by LC-MS/MS; format: ADME, Microsome; details: read-out: Stability
[6] = biological target: T1, Cholesteryl ester transfer protein; assay: Inhibition of human recombinant CETP assessed as reduction in [3H]CE/HDL transfer incubated for 4 hrs by scintillation proximity assay; procedure, shortened: as §1
[7] = Half life in Sprague-Dawley rat at 1 mg/kg, iv or 10 mg/kg, po administered via gavage measured upto 24 hrs by LC-MS/MS; format: ADME, organism-based; details: in vivo
Procedure, shortened: (§2)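 Single IV and oral doses: rat 1 mg/kg IV and 10 mg/kg PO; mouse 5 mg/kg IV and 10 mg/kg PO; monkey 1 mg/kg IV and 5 mg/kg PO. IV vehicle was 10% Cremophor/10% EtOH/80% H2O for rodents and 70% PEG-400/10% EtOH/20% H2O for monkey. Oral vehicle was 15% Miglyol 812/30% Capmul MCM/15% Triacetin/40% Cremophor RH40, or the Cremophor vehicle for rat. Vss, Cl, t1/2 and %F were derived.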

Mus musculus [8] = assay: In vivo inhibition of CETP in hCETP/apoB-100 dual transgenic mouse assessed as reduction in [3H]-CE transfer at 1 mg/kg, po administered via gavage measured after 2 to 8 hrs by radioactivity based assay; format: functional, organism-based
[9] = Clearance in Sprague-Dawley rat at 1 mg/kg, iv or 10 mg/kg, po administered via gavage measured upto 24 hrs by LC-MS/MS; format: ADME, organism-based; details: in vivo; procedure, shortened: as §2
[10] = Volume of distribution at steady state in Sprague-Dawley rat at 1 mg/kg, iv or 10 mg/kg, po administered via gavage measured upto 24 hrs by LC-MS/MS; format: ADME, organism-based; details: in vivo, read-out: Vdss; procedure, shortened: as §2
[11] = Oral bioavailability in Sprague-Dawley rat at 10 mg/kg administered via gavage measured upto 24 hrs by LC-MS/MS; format: ADME, organism-based; details: in vivo; procedure, shortened: as §2
[12] = biological target: T2, Cholesteryl ester transfer protein (Homo sapiens) (UniProt P11597); assay: Potency index, ratio of torcetrapib IC50 to test compound IC50 for inhibition of CETP in human whole plasma; format: cell-free
T2 sequence (whole entry): T1 sequence (P11597 whole entry)

CYP11B1 = assay: Upregulation of CYP11B1 gene expression in human NCI-H295R cells at 0.1 uM measured after 24 hrs relative to control; format: ADME, cell-based; details: read-out: FC
Procedure, shortened: (§3)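 H295R cells were incubated for 24 h with test agent at 10 μM or angiotensin-II at 0.1 μM. CYP11B1 and CYP11B2 mRNA levels were measured and expressed as fold of control.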

CYP11B2 = assay: Upregulation of CYP11B2 gene expression in human NCI-H295R cells at 0.1 uM measured after 24 hrs relative to control; format: ADME, cell-based; details: read-out: FC; procedure, shortened: as §3

Compound | remaining at 10 min, 50 µM [2] [%] | IC50 [3] [µM] | IC50 [4] [nM] | remaining at 10 min, 50 µM [5] [%] | IC50 [6] [nM] | further results
CCOC(=O)N1c2ccc(C(F)(F)F)cc2[C@@H](N(Cc2cc(C(F)(F)F)cc(C(F)(F)F)c2)C(=O)OC)C[C@H]1CC |  |  |  |  |  | inhibition (Mus musculus [1]): Active
CC(C)Oc1cc([C@@](Cc2ccccc2)(NCC(N)C(O)(C(F)(F)F)C(F)(F)F)c2cc(F)cc(OC(F)(F)C(F)F)c2)ccc1F (stereo partly specified) | 81 | > 80 | 200 | 68 | 26 | 
CC(C)Oc1cc([C@@](Cc2ccccc2)(NC(=O)C(N)C(O)(C(F)(F)F)C(F)(F)F)c2cc(F)cc(OC(F)(F)C(F)F)c2)ccc1F (stereo partly specified) | 95 | 44 | 56 | 90 | 3 | half-life [7]: 114 min; inhibition (Mus musculus [8]): Active; clearance [9]: 5.4 mL/min/kg; Vd [10]: 0.5 L/kg; bioavailability [11]: 12%; Ratio IC50 [12]: 2
CC[C@H](C)[C@H](NC(=O)[C@H](Cc1ccc(O)cc1)NC(=O)[C@@H](NC(=O)[C@H](CCCNC(=N)N)NC(=O)[C@@H](N)CC(=O)O)C(C)C)C(=O)N[C@@H](Cc1cnc[nH]1)C(=O)N1CCC[C@H]1C(=O)N[C@@H](Cc1ccccc1)C(=O)O [ANGIOTENSIN II] |  |  |  |  |  | fold induction at 24 h, 0.1 µM (CYP11B1): 4; fold induction at 24 h, 0.1 µM (CYP11B2): 4
CC(C)NC(C(=O)N[C@](Cc1ccccc1)(c1ccc(F)cc1)c1cc(F)cc(C(F)(F)F)c1)C(O)(C(F)(F)F)C(F)(F)F (stereo partly specified) | 71 | 63 | 7100 | 54 | 230 | 
CNC(C(=O)N[C@](Cc1ccccc1)(c1ccc(F)cc1)c1cc(F)cc(C(F)(F)F)c1)C(O)(C(F)(F)F)C(F)(F)F (stereo partly specified) | 62 | 13 | 6200 | 87 | 140 | 
CC(C)(C)Oc1cc([C@@](Cc2ccccc2)(NC(=O)C(N)C(O)(C(F)(F)F)C(F)(F)F)c2cc(F)cc(OC(F)(F)C(F)F)c2)ccc1F (stereo partly specified) | 100 |  | 140 | 100 | 5 | 
CC(C)Oc1cc([C@@](Cc2ccccc2)(NCC(O)C(O)(C(F)(F)F)C(F)(F)F)c2cc(F)cc(OC(F)(F)C(F)F)c2)ccc1F (stereo partly specified) | 100 | 12 | 58 | 100 | 5 | 
CC(C)Oc1cc([C@@](Cc2ccccc2)(NC(=O)C(O)C(O)(C(F)(F)F)C(F)(F)F)c2cc(F)cc(OC(F)(F)C(F)F)c2)ccc1F (stereo partly specified) | 89 |  | 84 | 100 | 1 | 
NC(C(=O)N[C@@](Cc1ccccc1)(c1cc(F)cc(OC(F)(F)C(F)F)c1)c1ccc(Cl)cn1)C(O)(C(F)(F)F)C(F)(F)F (stereo in doubt; 9a) | 100 | > 80 | 5900 | 100 | 53 | 
CC(C)Oc1cc([C@@](Cc2ccccc2)(NC(=O)C(N)C(O)C(F)(F)F)c2cc(F)cc(OC(F)(F)C(F)F)c2)ccc1F (stereo partly specified) | 2 |  | 270 | 16 | 6 | 
CN(C)C(C(=O)N[C@](Cc1ccccc1)(c1ccc(F)cc1)c1cc(F)cc(C(F)(F)F)c1)C(O)(C(F)(F)F)C(F)(F)F (stereo partly specified) | 58 | 16 | 30000 | 82 | 3300 | 
O=C(CC(O)(C(F)(F)F)C(F)(F)F)N[C@@](Cc1ccccc1)(c1cc(F)cc(C(F)(F)F)c1)c1ccc(Cl)cn1 | 92 | 22 | 3800 | 91 | 120 | 
O=C(N[C@@](Cc1ccccc1)(c1cc(F)cc(C(F)(F)F)c1)c1ccc(Cl)cn1)C(O)C(O)(C(F)(F)F)C(F)(F)F (stereo partly specified) |  |  | 1400 |  | 35 | 
NC(C(=O)N[C@@](Cc1ccccc1)(c1cc(F)cc(OC(F)(F)C(F)F)c1)c1ccc(Cl)cn1)C(O)(C(F)(F)F)C(F)(F)F (stereo in doubt; 9b) |  |  | 940 |  | 80 | IC50 ([3]; hek293): > 80 µM
NC(C(=O)N[C@](Cc1ccccc1)(c1ccc(F)cc1)c1cc(F)cc(C(F)(F)F)c1)C(O)(C(F)(F)F)C(F)(F)F (stereo partly specified) | 100 | > 80 | 430 | 72 | 11 | 
